In ChEMBL document CHEMBL1155909, “Discovery and stereoselective synthesis of the novel isochroman neurokinin-1 receptor antagonist 'CJ-17,493'” (Bioorg Med Chem, 2008):
pIC50, pKi: −log10 of the molar value.

Key:
[1] = tested on: Mustela putorius furo; experiment: Antiemetic activity against cisplatin-induced emesis in ferrets at 0.1 mg/kg, sc; assay type: functional; details: route subcutaneous
Summary of the method: (§1)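 Ferrets were given the test compound sc 30 min before cisplatin (10 mg/kg, ip). Retching and vomiting/gagging episodes were counted against vehicle control. Groups were n = 4–5, data are mean ± SEM, and Student's t-test was used. Results are given as ED90 (mg/kg, sc) or as % inhibition at the stated dose.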

[2] = target: CYP2D6 (Homo sapiens, UniProt P10635); experiment: (§2) Inhibition of human CYP2D6 at 5 uM; assay type: ADME
[3] = tested on: Liver microsomes; experiment: Metabolic stability in human liver microsome assessed as ratio of half life between CYP2D6-deficient microsome and CYP2D6-deficient microsome with addition of exogenous CYP2D6; assay type: ADME
Summary of the method: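 Half-lives were measured in CYP2D6-deficient human liver microsomes with and without added exogenous CYP2D6. The value is the ratio of the half-life without CYP2D6 to the half-life with it.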

[4] = target: Substance-P receptor (Homo sapiens, UniProt P25103); experiment: Displacement of [3H]SP from NK1 receptor in human IM9 cells
[5] = tested on: Mustela putorius furo; experiment: Antiemetic activity against cisplatin-induced emesis in ferrets at 0.3 mg/kg, sc; assay type: functional; details: route subcutaneous; summary of the method: as §1
[6] = tested on: Gerbillinae; experiment: Inhibition of [Sar9, Met(O2)11]SP-induced foot tapping in sc dosed gerbil
[7] = Oral bioavailability in rat at 1 to 30 mg/kg; assay type: ADME, organism-based; details: in vivo
Summary of the method: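 Rats received 1–30 mg/kg orally as the hydrochloride salt dissolved in water. Oral bioavailability was determined against iv data.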

[8] = tested on: Gerbillinae; experiment: Inhibition of [Sar9, Met(O2)11]SP-induced foot tapping in gerbil at 1 mg/kg, sc relative to CP-122721; details: for inhibition (INH) / inhibition in vivo at 1 mg/kg: dose 1 mg/kg, route subcutaneous
[9] = tested on: Gerbillinae; experiment: Inhibition of [Sar9, Met(O2)11]SP-induced foot tapping in gerbil at 0.1 mg/kg, sc relative to CP-122721
[10] = target: T1, Cytochrome P450 2D6 (Homo sapiens, UniProt P10635); experiment: Binding affinity to human CYP2D6 using bufuralol as substrate; assay type: ADME
[11] = tested on: Mustela putorius furo; experiment: Antiemetic activity against cisplatin-induced emesis in sc dosed ferrets; assay type: functional, organism-based; summary of the method: as §1
[12] = target: T1, Cytochrome P450 2D6; experiment: as §2; assay type: ADME; details: 5 µM
[13] = tested on: Mustela putorius furo; experiment: Antiemetic activity against cisplatin-induced emesis in ferrets at 1 mg/kg, sc; assay type: functional; details: route subcutaneous; summary of the method: as §1
[14] = Gerbillinae, sc, dose 0.1 mg/kg, route subcutaneous
[15] = Mustela putorius, sc, read-out: ED90

Sequence of Substance-P receptor (P25103 whole entry): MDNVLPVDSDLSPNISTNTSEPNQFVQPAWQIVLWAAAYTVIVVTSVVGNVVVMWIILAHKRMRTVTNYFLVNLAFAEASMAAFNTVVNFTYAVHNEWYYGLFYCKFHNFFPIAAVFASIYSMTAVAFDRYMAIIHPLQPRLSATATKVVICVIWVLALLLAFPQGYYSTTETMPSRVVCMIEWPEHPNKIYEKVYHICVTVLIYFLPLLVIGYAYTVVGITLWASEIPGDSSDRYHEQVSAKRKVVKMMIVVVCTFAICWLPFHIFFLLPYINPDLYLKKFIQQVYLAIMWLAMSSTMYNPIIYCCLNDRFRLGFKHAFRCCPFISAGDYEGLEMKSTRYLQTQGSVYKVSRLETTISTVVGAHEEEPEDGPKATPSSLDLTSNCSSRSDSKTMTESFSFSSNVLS
T1 sequence (P10635 whole entry): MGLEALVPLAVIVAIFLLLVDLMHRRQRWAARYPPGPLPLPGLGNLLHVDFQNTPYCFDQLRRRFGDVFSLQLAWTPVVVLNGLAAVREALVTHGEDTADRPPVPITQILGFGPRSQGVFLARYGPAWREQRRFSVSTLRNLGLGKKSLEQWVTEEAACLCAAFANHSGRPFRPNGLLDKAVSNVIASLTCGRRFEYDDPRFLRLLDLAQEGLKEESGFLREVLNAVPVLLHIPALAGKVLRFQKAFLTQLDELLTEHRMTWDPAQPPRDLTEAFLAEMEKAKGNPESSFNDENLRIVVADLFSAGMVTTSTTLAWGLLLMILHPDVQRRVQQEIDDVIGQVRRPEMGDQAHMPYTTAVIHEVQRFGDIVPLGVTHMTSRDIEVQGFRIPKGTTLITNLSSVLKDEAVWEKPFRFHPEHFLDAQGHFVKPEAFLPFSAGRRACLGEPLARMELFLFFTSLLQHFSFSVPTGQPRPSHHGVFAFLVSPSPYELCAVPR
Sequence of CYP2D6 (P10635 whole entry): as above

SMILES | inhibition at 5 µM [2] [%] | Ratio [3] | pIC50 [4] | ED50 [6] [mg/kg] | ED100 [11] | other results
COc1ccc(C(F)C(F)(F)F)cc1CN[C@H]1CCCN[C@H]1c1ccccc1 (mixture of isomers) | 46.6 | 1.83 | 9.15 | 0.16 |  | inhibition in vivo at 0.1 mg/kg [1]: 97%; inhibition in vivo at 0.3 mg/kg [5]: 97%
COc1cc2c(cc1CN[C@H]1CCCN[C@H]1c1ccccc1)[C@](C)(C(F)(F)F)OCC2.Cl.Cl |  |  |  |  |  | bioavailability [7]: < 1%
COc1ccc(C(C)C(F)(F)F)cc1CN[C@H]1CCCN[C@H]1c1ccccc1 (mixture of isomers) | 65.9 | 2.2 | 9.40 | 0.82 | >=1 mg kg-1 | pKi [10]: 6.08; ED90 [11]: 0.3 mg/kg
COc1ccc(C(C)(F)C(F)(F)F)cc1CN[C@H]1CCCN[C@H]1c1ccccc1 (mixture of isomers) |  |  | > 10.00 |  |  | inhibition in vivo at 1 mg/kg ([8]; Gerbillinae, sc): 57%; inhibition in vivo at 0.1 mg/kg [9, 14]: 30%
COc1ccc(C(C(F)(F)F)C(F)(F)F)cc1CN[C@H]1CCCN[C@H]1c1ccccc1 | 43.1 | 2 | > 10.00 | 0.33 | 0.9 mg/kg | pKi [10]: 5.68; ED90 [11, 15]: 0.48 mg/kg
COc1ccc(C(C)(C)C(F)(F)F)cc1CN[C@H]1CCCN[C@H]1c1ccccc1 | 54.8 | 1.16 | 9.70 | 0.12 | 1 mg/kg | pKi [10]: 5.87; ED90 [11, 15]: 0.21 mg/kg
COc1ccc(C(OC)C(F)(F)F)cc1CN[C@H]1CCCN[C@H]1c1ccccc1 (mixture of isomers) | 92.9 |  | > 10.00 |  |  | inhibition in vivo at 1 mg/kg ([8]; Gerbillinae, sc): 67%
COc1ccc(CC(F)(F)F)cc1CN[C@H]1CCCN[C@H]1c1ccccc1 | 95.6 | 4.25 | 9.05 | 0.03 | 0.1 mg/kg | pKi [10]: 7.15; ED90 [11]: < 0.1 mg/kg

Further lines, with some results ahead:

inhibition at 5 µM [2] [%] | Ratio [3] | pIC50 [4] | SMILES | ED50 [6] [mg/kg] | ED100 [11] | other results
 | 1.58 | 9.68 | COc1cc2c(cc1CN[C@H]1CCCN[C@H]1c1ccccc1)C(C)(C(F)(F)F)CCC2 (mixture of isomers; 19) |  |  | inhibition (INH) [8]: 85%; inhibition (INH) ([9]; dose 0.1 mg/kg, route subcutaneous): 21%
85.4 |  | > 10.00 | COc1cc2c(cc1CN[C@H]1CCCN[C@H]1c1ccccc1)C(C(F)(F)F)CCC2 (mixture of isomers; 18) |  |  | 
 | 7.35 | 9.30 | COc1cc2c(cc1CN[C@H]1CCCN[C@H]1c1ccccc1)C(C(F)(F)F)CCC2 (mixture of isomers; 17) |  | 1 mg/kg | inhibition (INH) [8]: 77%; inhibition (INH) [12]: 76.5%; inhibition in vivo at 0.1 mg/kg [9, 14]: 55%; ED90 [11, 15]: 0.17 mg/kg
 |  | 9.05 | COc1cc2c(cc1CN[C@H]1CCCN[C@H]1c1ccccc1)C(C(F)(F)F)CC2 (mixture of isomers; 10) | 0.11 | 1 mg/kg | inhibition in vivo at 1 mg/kg [13]: 100%; inhibition (INH) [12]: 74.2%; ED90 [11, 15]: 0.12 mg/kg
 |  | 9.47 | COc1cc2c(cc1CN[C@H]1CCCN[C@H]1c1ccccc1)[C@@](C)(C(F)(F)F)OCC2 |  |  | 
 |  | > 10.00 | COc1cc2c(cc1CN[C@H]1CCCN[C@H]1c1ccccc1)C(C)(C(F)(F)F)CC2 (mixture of isomers) |  |  | % inhibition at 1 mg/kg ([8]; Gerbillinae, sc): 80%; % inhibition at 0.1 mg/kg ([9]; Gerbillinae, sc): 68%
